# PMC3558928 (Chemistry & biology, 2013)
# Legend:
# [1] = biological target: T1, BLM (Homo sapiens, UniProt P54132); assay: Traditional helicase assay, radiolabeled forked duplex, PAGE; format: biochemical
# Outline: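 Substrate was gel-purified and dialysed, and its concentration was set by scintillation counting. Reactions held at most 1% DMSO. Unwinding to ssDNA was resolved by PAGE and expressed as percent unwinding against untreated (0%) and heat-denatured (100%) controls. IC50 came from nonlinear regression.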
# [2] = biological target: BLM^636–1298 (Homo sapiens, UniProt P54132); assay: Fluorescence-quenching qHTS assay of BLM DNA unwinding; format: biochemical
# Outline: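 Quenched-fluorescence unwinding screen used bacterially expressed truncated BLM (residues 636–1298). The forked duplex substrate carries tetramethylrhodamine at the 3' end of one strand and Black Hole Quencher-2 at the 5' end of the complement. ATP-dependent unwinding raises fluorescence. Inhibition is the signal loss relative to DMSO-only controls, run as dose-response (qHTS).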
# [3] = tested on: human cells; assay: Cell cycle checkpoint responses in cells; format: cell-based; conditions: 50µM, 24 hours; data not shown
# [4] = tested on: PSNG13 cells; assay: Sister chromatid exchange; format: cell-based, human
# Outline: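 Stable transfectants of SV40-transformed Bloom syndrome fibroblast line GM08505 were used: PSNF5 (Flag-BLM) and PSNG13 (empty vector). Cells were left untreated or exposed to test compound, with exposures in the 24–72 hr range. Sister chromatid exchanges were scored as frequency per chromosome and number per chromosome.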
# [5] = tested on: PSNG13 cells; assay: γ-H2AX focus formation after mitomycin C, PSNG13; format: cell-based, human; conditions: with or without MMC, p>0.05
# [6] = tested on: PSNF5 cells; assay: γ-H2AX focus formation after mitomycin C, PSNF5; format: cell-based, human; conditions: ML216 and MMC versus MMC alone, p<0.05
# [7] = biological target: E. coli UvrD helicase (Escherichia coli, UniProt P03018); assay: Gel-based DNA unwinding assay, UvrD; format: biochemical
# [8] = biological target: T2, RecQ1 (Homo sapiens, UniProt P46063); assay: Gel-based DNA unwinding assay, RECQ1; format: biochemical
# T2 sequence (P46063 1-649): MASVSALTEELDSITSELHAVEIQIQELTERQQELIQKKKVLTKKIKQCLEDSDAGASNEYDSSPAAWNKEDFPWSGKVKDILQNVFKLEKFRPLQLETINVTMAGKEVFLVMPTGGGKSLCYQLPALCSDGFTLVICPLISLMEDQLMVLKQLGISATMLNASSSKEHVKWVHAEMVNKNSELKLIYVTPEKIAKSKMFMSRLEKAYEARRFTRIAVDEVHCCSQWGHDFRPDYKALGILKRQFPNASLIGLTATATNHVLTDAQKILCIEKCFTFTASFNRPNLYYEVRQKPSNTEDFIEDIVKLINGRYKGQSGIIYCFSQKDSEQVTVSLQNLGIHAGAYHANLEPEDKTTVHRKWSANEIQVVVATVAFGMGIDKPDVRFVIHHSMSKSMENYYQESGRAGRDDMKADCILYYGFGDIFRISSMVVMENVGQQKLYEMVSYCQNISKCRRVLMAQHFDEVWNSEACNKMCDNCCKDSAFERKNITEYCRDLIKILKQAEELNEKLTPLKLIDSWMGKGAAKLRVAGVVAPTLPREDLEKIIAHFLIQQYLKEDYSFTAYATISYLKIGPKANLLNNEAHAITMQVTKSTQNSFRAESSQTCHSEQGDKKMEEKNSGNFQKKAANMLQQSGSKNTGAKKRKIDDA
# [9] = biological target: T1, BLM; assay: BLM disruption of D-loop, Holliday junction and G-quadruplex substrates; format: biochemical
# [10] = tested on: PSNG13 cells; assay: WST-1 proliferation assay, PSNG13; format: cell-based, human; conditions: PSNG13 (BLM−); 24–72 hours
# [11] = tested on: PSNF5 cells; assay: WST-1 proliferation assay, PSNF5; format: cell-based, human; conditions: PSNF5 (BLM+); 24–72 hours
# [12] = biological target: BLM^full-length (Homo sapiens, UniProt P54132); assay: Gel-based DNA unwinding assay, forked duplex, full-length BLM; format: biochemical
# [13] = tested on: PSNF5 cells; assay: Clonogenic survival, sensitization to aphidicolin, PSNF5; format: cell-based, human; conditions: ML216 24 hours before aphidicolin, p<0.01
# Outline: (§1)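 Isogenic SV40-transformed Bloom syndrome fibroblasts (GM08505 background): PSNF5 stably expresses Flag-tagged BLM, PSNG13 carries empty vector. Cells were exposed to test compound for 24 hr, then aphidicolin was added at graded concentrations for a further 24 hr. Cells were washed and grown in drug-free medium for up to 12 days to form colonies. Survival curves come from three independent experiments (mean, SD).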
# [14] = tested on: WRN^+ and WRN^− cells; assay: Aphidicolin sensitization of WRN+ and WRN− fibroblasts; format: cell-based, human
# [15] = biological target: WRN^long (full length WRN) (Homo sapiens, UniProt Q14191); assay: Gel-based DNA unwinding assay, full length WRN; format: biochemical
# [16] = tested on: PSNF5 cells; assay: Sister chromatid exchange; format: cell-based, human
# [17] = biological target: WRN^short (WRN^500–946) (Homo sapiens, UniProt Q14191); assay: Gel-based DNA unwinding assay, truncated WRN; format: biochemical
# [18] = biological target: T1, BLM; assay: Fluorescence polarization assay of BLM binding to TAMRA-labeled oligonucleotide; conditions: dilution series; no nucleotide, ADP or ATP
# [19] = biological target: T1, BLM; assay: ssDNA-dependent ATPase activity of BLM; format: biochemical
# [20] = biological target: T1, BLM; assay: Electrophoretic mobility shift assay; format: binding; conditions: ssDNA or forked duplex; increasing concentrations
# [21] = biological target: RecQ5 (Homo sapiens, UniProt O94762); assay: Gel-based DNA unwinding assay, RECQ5; format: biochemical
# [22] = tested on: PSNG13 cells; assay: Clonogenic survival, sensitization to aphidicolin, PSNG13; format: cell-based, human
# Outline: as §1
# [23] = tested on: WRN^+ and WRN^− cells; assay: Proliferation of WRN+ and WRN− fibroblasts; format: cell-based, human
# T1 sequence (P54132 whole entry): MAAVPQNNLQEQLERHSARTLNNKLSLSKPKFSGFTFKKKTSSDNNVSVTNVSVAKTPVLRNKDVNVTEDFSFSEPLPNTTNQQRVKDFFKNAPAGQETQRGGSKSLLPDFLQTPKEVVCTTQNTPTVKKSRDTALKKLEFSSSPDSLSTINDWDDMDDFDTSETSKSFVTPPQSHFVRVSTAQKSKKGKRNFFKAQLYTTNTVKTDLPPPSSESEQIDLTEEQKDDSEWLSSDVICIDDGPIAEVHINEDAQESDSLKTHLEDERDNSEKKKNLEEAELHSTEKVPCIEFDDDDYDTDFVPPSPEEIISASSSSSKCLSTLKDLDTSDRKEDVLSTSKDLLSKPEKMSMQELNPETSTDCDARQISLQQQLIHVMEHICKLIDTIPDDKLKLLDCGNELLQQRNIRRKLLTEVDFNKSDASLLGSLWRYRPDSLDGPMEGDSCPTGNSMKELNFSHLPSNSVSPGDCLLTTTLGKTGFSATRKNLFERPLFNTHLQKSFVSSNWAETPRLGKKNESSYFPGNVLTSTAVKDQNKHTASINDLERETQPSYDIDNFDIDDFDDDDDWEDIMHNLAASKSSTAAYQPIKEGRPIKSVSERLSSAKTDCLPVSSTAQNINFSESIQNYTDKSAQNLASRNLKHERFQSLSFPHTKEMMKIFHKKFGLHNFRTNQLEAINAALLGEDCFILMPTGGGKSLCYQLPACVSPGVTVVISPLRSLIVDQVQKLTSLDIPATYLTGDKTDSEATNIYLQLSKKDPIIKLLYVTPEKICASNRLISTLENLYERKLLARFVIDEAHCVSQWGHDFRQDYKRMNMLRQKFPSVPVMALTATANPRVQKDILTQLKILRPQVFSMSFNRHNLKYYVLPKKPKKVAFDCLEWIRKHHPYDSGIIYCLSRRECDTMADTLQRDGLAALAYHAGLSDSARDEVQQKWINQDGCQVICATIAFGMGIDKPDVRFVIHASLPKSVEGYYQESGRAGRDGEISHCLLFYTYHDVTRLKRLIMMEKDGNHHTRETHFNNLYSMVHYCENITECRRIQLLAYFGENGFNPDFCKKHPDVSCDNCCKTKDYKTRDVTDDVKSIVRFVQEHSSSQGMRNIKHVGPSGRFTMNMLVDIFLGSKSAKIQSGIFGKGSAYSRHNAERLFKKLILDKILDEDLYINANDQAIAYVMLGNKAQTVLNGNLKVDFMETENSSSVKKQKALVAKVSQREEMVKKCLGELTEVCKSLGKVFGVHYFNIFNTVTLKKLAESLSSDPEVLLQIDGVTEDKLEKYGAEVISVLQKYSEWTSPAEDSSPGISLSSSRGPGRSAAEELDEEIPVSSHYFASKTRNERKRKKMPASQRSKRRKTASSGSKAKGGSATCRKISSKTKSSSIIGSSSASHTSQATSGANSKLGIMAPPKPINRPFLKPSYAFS
# Chain of E. coli UvrD helicase (P03018 whole entry): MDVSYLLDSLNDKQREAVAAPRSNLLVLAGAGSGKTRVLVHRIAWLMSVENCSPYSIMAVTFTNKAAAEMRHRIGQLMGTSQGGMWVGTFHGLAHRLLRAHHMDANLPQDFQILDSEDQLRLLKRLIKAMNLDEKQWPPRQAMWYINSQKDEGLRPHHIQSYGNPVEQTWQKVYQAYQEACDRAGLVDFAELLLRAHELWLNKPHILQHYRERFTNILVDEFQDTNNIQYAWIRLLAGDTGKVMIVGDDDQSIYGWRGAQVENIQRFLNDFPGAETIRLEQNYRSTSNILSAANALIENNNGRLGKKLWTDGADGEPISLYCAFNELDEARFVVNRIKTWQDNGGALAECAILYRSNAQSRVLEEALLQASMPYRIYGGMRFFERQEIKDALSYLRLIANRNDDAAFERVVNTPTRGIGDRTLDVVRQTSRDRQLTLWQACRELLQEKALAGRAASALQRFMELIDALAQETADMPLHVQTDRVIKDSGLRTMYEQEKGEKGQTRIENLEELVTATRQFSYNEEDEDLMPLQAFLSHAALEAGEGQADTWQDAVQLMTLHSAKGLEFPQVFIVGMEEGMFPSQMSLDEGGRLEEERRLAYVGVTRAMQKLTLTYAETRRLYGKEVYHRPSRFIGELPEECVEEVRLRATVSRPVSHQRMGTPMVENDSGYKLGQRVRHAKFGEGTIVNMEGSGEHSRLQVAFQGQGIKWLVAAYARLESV
# Chain of RecQ5 (O94762 whole entry): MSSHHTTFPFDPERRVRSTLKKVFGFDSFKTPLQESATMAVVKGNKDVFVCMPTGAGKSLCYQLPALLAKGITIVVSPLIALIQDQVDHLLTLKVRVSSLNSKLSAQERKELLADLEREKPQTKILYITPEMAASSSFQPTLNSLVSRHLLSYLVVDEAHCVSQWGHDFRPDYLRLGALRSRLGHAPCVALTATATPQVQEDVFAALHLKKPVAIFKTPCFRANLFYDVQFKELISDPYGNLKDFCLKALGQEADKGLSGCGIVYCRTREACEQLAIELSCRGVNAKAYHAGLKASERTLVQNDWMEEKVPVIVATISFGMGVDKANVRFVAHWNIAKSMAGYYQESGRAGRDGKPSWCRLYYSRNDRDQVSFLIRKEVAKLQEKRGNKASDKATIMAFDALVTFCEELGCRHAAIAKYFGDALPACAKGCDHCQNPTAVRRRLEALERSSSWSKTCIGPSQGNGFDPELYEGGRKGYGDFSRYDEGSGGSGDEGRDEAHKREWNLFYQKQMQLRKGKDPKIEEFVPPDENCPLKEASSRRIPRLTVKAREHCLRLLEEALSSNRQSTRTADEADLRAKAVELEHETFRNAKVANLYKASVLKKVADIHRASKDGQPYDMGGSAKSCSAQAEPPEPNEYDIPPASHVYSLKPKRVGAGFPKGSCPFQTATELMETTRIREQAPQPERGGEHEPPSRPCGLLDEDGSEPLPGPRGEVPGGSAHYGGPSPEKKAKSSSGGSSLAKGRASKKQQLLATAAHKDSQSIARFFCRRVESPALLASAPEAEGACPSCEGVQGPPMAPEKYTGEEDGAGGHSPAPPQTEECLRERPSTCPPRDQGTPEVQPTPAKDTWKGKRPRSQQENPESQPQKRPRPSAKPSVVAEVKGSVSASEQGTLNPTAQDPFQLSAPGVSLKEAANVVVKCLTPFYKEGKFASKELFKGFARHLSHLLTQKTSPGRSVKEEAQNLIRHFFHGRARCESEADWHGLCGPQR
# Chain of BLM^full-length (P54132 whole entry): as the sequence (P54132 whole entry) above
# Chain of BLM^636–1298 (P54132 636-1298): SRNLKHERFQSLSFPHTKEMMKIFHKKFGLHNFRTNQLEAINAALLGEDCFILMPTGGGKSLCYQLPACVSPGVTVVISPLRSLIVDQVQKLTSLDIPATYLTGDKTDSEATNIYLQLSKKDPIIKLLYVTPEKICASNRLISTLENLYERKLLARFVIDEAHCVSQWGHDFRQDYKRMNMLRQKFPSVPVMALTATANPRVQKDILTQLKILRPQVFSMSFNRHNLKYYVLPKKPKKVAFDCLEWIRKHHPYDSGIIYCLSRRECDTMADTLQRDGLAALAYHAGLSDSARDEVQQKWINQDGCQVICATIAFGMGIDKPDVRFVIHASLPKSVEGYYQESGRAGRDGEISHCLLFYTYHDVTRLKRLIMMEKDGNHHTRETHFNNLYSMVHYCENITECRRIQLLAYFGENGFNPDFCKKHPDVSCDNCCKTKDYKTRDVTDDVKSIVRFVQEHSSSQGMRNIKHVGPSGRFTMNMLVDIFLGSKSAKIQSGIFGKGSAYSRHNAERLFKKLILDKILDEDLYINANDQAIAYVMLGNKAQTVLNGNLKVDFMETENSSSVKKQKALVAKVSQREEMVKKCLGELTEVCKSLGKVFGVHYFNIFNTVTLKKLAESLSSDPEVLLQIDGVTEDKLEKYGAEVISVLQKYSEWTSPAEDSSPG
# Chain of WRN^short (WRN^500–946) (Q14191 500-946): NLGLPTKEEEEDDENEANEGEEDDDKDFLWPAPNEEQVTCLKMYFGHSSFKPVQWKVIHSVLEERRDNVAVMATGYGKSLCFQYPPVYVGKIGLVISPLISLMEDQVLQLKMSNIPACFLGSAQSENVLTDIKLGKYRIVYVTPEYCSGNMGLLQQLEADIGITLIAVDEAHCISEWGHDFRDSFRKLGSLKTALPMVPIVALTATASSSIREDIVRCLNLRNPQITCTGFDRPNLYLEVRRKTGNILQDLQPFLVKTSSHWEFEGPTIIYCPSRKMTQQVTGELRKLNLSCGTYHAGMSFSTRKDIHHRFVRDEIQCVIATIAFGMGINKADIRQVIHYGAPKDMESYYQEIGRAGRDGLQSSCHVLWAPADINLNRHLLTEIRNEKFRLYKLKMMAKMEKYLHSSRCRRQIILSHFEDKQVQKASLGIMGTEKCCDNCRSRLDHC
smiles,measurement,setting,value
O=C(Nc1ccc(Cl)c(Cl)c1)Nc1nnc(-c2ccncc2)s1 [MLS000559245],activity in radioactivity-based helicase assay,[1],showed activity
same,activity in fluorescence-based screening assay,[2],showed activity
O=C(Nc1ccc(F)c(C(F)(F)F)c1)Nc1nnc(-c2ccncc2)s1 [ML216],cell cycle arrest in G1/S or G2/M,[3],did not cause cell cycle arrest
same,"phosphorylation of ATM or ATR targets, including CHK1 and CHK2",[3],did not appear to cause phosphorylation
same,frequency of sister chromatid exchanges (SCEs),[4],not in PSNG13 cells
same,γ-H2AX focus formation,[5],no significant effect
same,γ-H2AX focus formation,[6],statistically significant reduction
same,IC50,[7],> 50 µM
same,inhibition of helicase activity,[7]; at 50 µM,only very modest inhibition
same,IC50,[8],> 50 µM
same,inhibition of helicase activity,[8]; at 50 µM,only very modest inhibition
same,inhibition of BLM's G-quadruplex disrupting activity,[9],only very modest inhibition
same,inhibition of disruption of the D-loop substrate,[9]; 50 µM,only at high concentrations
same,inhibition of disruption of the Holliday junction substrate,[9]; 50 µM,only at high concentrations
same,effect on cell proliferation,[10],not of PSNG13 cells
same,effect on cell proliferation,[11],inhibitor of the proliferation of PSNF5 cells
same,sensitivity of BLM versus WRN (based on IC50 values),[12],1.7 fold
same,sensitivity to aphidicolin,[13],increased the sensitivity
same,"sensitization to aphidicolin, WRN^+ versus WRN^− cells",[14],similarly sensitized both cell types
same,sensitivity of full length WRN versus WRN^500–946 (based on IC50 values),[15],2.5 fold
same,frequency of sister chromatid exchanges (SCEs),[16],statistically significant increase
same,"frequency of SCEs, short exposure",[16]; present only during the last 8 hours,statistically significant increase in the frequency of SCEs
same,IC50,[17],12.6 µM
same,effect on DNA binding by BLM (fluorescence polarization),[18],inhibits the ability of BLM to bind DNA
same,mode of inhibition of ATPase activity with respect to ATP,[19],non-competitive
same,effect on DNA binding by BLM (EMSA),[20],displacement of either ssDNA or forked duplex DNA from a complex with BLM
same,IC50,[21],> 50 µM
same,inhibition of helicase activity,[21]; at 50 µM,only very modest inhibition
same,sensitivity to aphidicolin,[22],no sensitizing effect
same,"inhibition of proliferation, WRN^+ versus WRN^− cells",[23],equally well
